Assay results published in paper PMC3448962 (Biochemical pharmacology, 2012).
Read-outs that look alike come from different tables or passages of the source. Blank lines part the entries; values can stand above or below the molecule they belong to. Where a SMILES comes first, the peptide text is derived from it. Bridges are numbered along the chain shown (N, C = ends). [ ]: non-standard residue; d: D form. The star is where a group is joined. X1 = CC[C@H](C)CCCCC(=O)*; Dab = NCC[C@H](N)C(=O)O

Key:
human AGP [1] = experiment: Fluorometric assay: direct titration of fluorescent probe into AGP; settings: for binding to AGP by direct fluorometric titration: emission did not plateau where seen, no Kd derived
human AGP [2] = experiment: in vitro; settings: pH 7.4, Ki
human AGP [3] = experiment: Fluorometric probe displacement assay; settings: for displacement of BODIPY-PL2 from AGP: probe BODIPY-PL2
[4] = cited from earlier work
[5] = tested on: human α-1-acid glycoprotein (AGP); experiment: Fluorometric probe displacement assay; settings: human
[6] = rats; cited from earlier work
[7] = human plasma; equilibrium dialysis; cited from earlier work
human AGP [8] = experiment: in vitro; settings: pH 7.4
human AGP [9] = experiment: Surface plasmon resonance; format: binding; settings: for SPR binding response at single concentrations: 100 μM and 300 μM of each compound
Summary of the method: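 AGP was thiol-coupled (PDEA/EDC, MES pH 5.0) to a CM5 chip at 5000 RU, with PBS pH 7.4 running buffer at 25 °C. Compound series were 3-fold dilutions from 3 mM, plus single 100 and 300 μM injections, at 50 μL/min: 30 s association, 60 s dissociation. Response was read 10 s before association ended, reference-subtracted and MW-normalised. Glycine pH 1.7 regenerated the chip; chlorpromazine served as surface control. Runs were done ≥3 times.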

human AGP [10] = experiment: Isothermal titration calorimetry; format: binding; settings: for Kd: 25 °C
Summary of the method: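 Human AGP (63 μM) in 20 mM HEPES pH 7.0, degassed, was titrated with 80 × 3-μL injections of 10–13 mM test compound at 240-s intervals, stirred at 307 rpm. Runs were at 37 °C, with one compound also at 15, 20, 25 and 30 °C. Delipidation was on lipidex 1000 in 20 mM HEPES pH 7.4 at 37 °C. Heat of dilution was subtracted, and n and ΔH came from a one-set-of-sites fit.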

[11] = cited from earlier work; remark: listed apart in the source

Molecule: 2-(4,4-difluoro-5-methyl-4-bora-3a,4a-diaza-s-indacene-3-dodecanoyl)-1-hexadecanoyl-sn-glycero-3-phosphocholine [BODIPY-PL2]
binding to AGP by direct fluorometric titration (human AGP [1]): apparent weak affinity

Molecule: O=S(=O)(O)c1cccc2cccc(Nc3ccccc3)c12 [ANS, 1-anilino-8-naphthalene sulfonic acid]
Kd at 2 min (human AGP [1]; human, pH 7.4): 0.87 ± 0.07 µM

Molecule: CCCCCCCCCCCCCCCC(=O)OC[C@H](COP(=O)(O)OCCNC(=O)CCc1ccc2n1[B-](F)(F)[N+]1=C(C)C=C(C)C1=C2)OC(=O)CCCCCCCCCCCCCCC.CCN(CC)CC [BODIPY-PL1, N-(4,4-difluoro-5,7-dimethyl-4-bora-3a,4a-diaza-s-indacene-3-propionyl)-1,2-dihexa-decanoyl-sn-glycero-3-phosphoethanolamine, triethylammonium salt]
binding to AGP by direct fluorometric titration (human AGP [1]): no fluorescence emission observed

Molecule: CC[C@H](C)CCCCC(=O)N[C@@H](CCN)C(=O)N[C@H](C(=O)N[C@@H](CCN)C(=O)N[C@H]1CCNC(=O)[C@H]([C@@H](C)O)NC(=O)[C@H](CCN)NC(=O)[C@H](CCN)NC(=O)[C@H](CC(C)C)NC(=O)[C@@H](CC(C)C)NC(=O)[C@H](CCN)NC1=O)[C@@H](C)O [Colistin, colistin] (X1-[Dab]T[Dab][Dab][Dab][dL]L[Dab][Dab]T; lactam 4-C (inferred); N-terminus assumed)
level of plasma protein binding in neutropenic infected mice compared to healthy mice [4]: greater
displacement of BODIPY-PL2 from AGP (human AGP [3]): unable to produce any discernible displacement
Ki ([5]; Ki values (text summary over probes), titration of probe-AGP solutions): > 200 µM
Ki ([5]; Ki, displacement of ANS, probe ANS, 20°C, mean ± SE, n = 3 unless otherwise indicated, ND = not detected): 351 ± 188 µM
plasma protein binding [6]: 55–57%
bound to plasma [7]: over 50%

Molecule: Polymyxin B [PmB]
SPR binding response at single concentrations (human AGP [9]): highest response
displacement of BODIPY-PL2 from AGP (human AGP [3]): unable to produce any discernible displacement
Ki (human AGP [3]; read-out: Ki values (text summary over probes), titration of probe-AGP solutions): > 200 µM
Ki (human AGP [3]; read-out: Ki, displacement of ANS, probe ANS, 20°C, mean ± SE, n = 3 unless otherwise indicated, ND = not detected): 225 ± 49 µM
Kd (human AGP [10]; read-out: Kd, delipidated AGP, delipidated sample): 210 µM
Kd (human AGP [10]; read-out: Kd, non-delipidated AGP, non-delipidated sample): 103 µM
plasma protein binding, critically ill septic patients ([11]; critically ill septic patients): more than 90%
plasma protein binding, healthy subjects ([11]; healthy subjects): around 56%
bound to plasma [7]: over 50%

Molecule: colistin methanesulfonate [CMS]
SPR binding response at single concentrations (human AGP [9]): very poor responses
concentration dependence of SPR binding (human AGP [9]; concentration series 3 mM to 1.3 μM): not concentration dependent
ability to displace the probes (human AGP [3]; ANS, Auramine O, Nile Red): no ability to displace any of the probes
binding affinity for AGP by ITC (human AGP [10]): no detectable binding affinity

Continued, values first:

Ki at 2 min (human AGP [2]; displacement of ANS): 0.14 ± 0.01 µM
Ki at 2 min (human AGP [2]; displacement of AO): 2.8 ± 0.2 µM
Ki at 2 min (human AGP [2]; displacement of NR): 0.67 ± 0.05 µM
displacement of BODIPY-PL2 from AGP (human AGP [3]): able to compete with BODIPY-PL2
Molecule: CN(C)CCCN1c2ccccc2Sc2ccc(Cl)cc21 [Chlorpromazine]

Kd at 2 min (human AGP [8]): 0.91 ± 0.2 µM
Molecule: CCN(CC)c1ccc2nc3c4ccccc4c(=O)cc-3oc2c1 [NR, Nile Red]

SPR binding response at single concentrations (human AGP [9]): very poor responses
binding affinity for AGP by ITC (human AGP [10]): no detectable binding affinity
Molecule: Colistin nona-peptide [colistin NP]

binding to AGP by direct fluorometric titration (human AGP [1]): weak AGP affinity
Molecule: [Dansyl-Lys]^1 polymyxin B3 [[Dansyl-Lys^1]PmB3]
